# Assay results pooled from the literature.
# Protocols differ between the studies behind these lines.
# Cell line: A549
# Observed: cell growth or viability
SMILES,test,setting,endpoint,result
O=C(Nc1ccc(-c2cn(Cc3ccc(Br)cc3)nn2)cc1)Nc1ccccc1Br,CCK-8,"50 µM, 72 h",viability,89%
COc1ccc(NC(=O)NCc2cn(Cc3ccccc3C)nn2)cc1,CCK-8,"50 µM, 72 h",viability,68%
CCCn1cnc2ccc(-c3ccc(N4CCCC4=O)nc3)cc2c1=O,CCK-8,72 h,IC50,> 10 µM
NCCCC(=O)Nc1ccccc1/N=c1\cc(-c2ccc3c(c2)OCO3)oc2ccccc12,CCK-8,1 µM,inhibition,-0.2%
CCCCCCCCCCCCCCCCCCOc1ccccc1CC(=O)OCC[N+]1(C)CCCC1,SRB,10 µM,inhibition,77%
COc1ccc(NC(=O)Nc2cccc(-c3cn(Cc4ccc(C)cc4)nn3)c2)cc1,CCK-8,"20 µM, 72 h",viability,146%
NCC(=O)Nc1ccccc1/N=c1\cc(-c2ccc3c(c2)OCCO3)oc2cc(F)ccc12,CCK-8,1 µM,inhibition,-1.67%
CCCCCCCCCCCCCCCCCCOc1ccccc1CC(=O)OCC[N+]1(C)CCCCC1,SRB,10 µM,inhibition,57.8%
CCCCCC(=O)Nc1ccc(-c2ccc3ncn(CCCC)c(=O)c3c2)cn1,CCK-8,72 h,IC50,1.34 µM
CCOc1ccc(C(=O)CC(SCc2ccc(Cl)cc2)C(=O)OC)cc1 (stereo not shown),MTT,48 h,EC50,> 250 µM
CCCCCCCCCCCCCCCCCCOc1ccc(CC(=O)OCC[N+]2(C)CCCCC2)cc1,SRB,10 µM,inhibition,11.1%
O=C(Nc1ccc(Cl)cc1)Nc1ccc(-c2cn(Cc3cccc(Cl)c3)nn2)cc1,CCK-8,"50 µM, 72 h",viability,73.2%
CCCCC(=O)Nc1cc(F)c(-c2ccc3ncn(CCC)c(=O)c3c2)cn1,CCK-8,72 h,IC50,1.58 µM
COc1ccc(NC(=O)Nc2cccc(-c3cn(Cc4ccccc4C)nn3)c2)cc1,CCK-8,"50 µM, 72 h",viability,212%
O=C(Nc1ccc(Cl)cc1)Nc1ccc(-c2cn(Cc3ccc(Cl)cc3)nn2)cc1,CCK-8,"20 µM, 72 h",viability,73.2%
CCCCn1cnc2ccc(-c3ccc(NC(=O)Nc4ccc(OC(F)(F)F)cc4)nc3)cc2c1=O,CCK-8,72 h,IC50,> 10 µM
CCCCCCCCCCCCCCCCCCOc1cccc(CC(=O)OCC[N+](C)(C)C)c1,SRB,10 µM,inhibition,8.12%
CCCCC(=O)Nc1ccc(-c2ccc3ncn(CC)c(=O)c3c2)cn1,CCK-8,72 h,IC50,0.92 µM
COc1ccc(NC(=O)Nc2ccc(-c3cn(Cc4ccc(Cl)cc4)nn3)cc2)cc1,CCK-8,"50 µM, 72 h",viability,98.3%
N#CSCCCCOc1ccc2c(-c3ccccc3)cc(=O)oc2c1,SRB,,GI50,36 µM
O=C(Nc1nc2cc(-c3ccc4ncn(Cc5ccccc5)c(=O)c4c3)ccc2s1)c1ccccc1,MTT,72 h,IC50,> 20 µM
CCCCCCCCCCCCCCCCCCOc1ccccc1CC(=O)OCC[N+](CC)(CC)CC,SRB,10 µM,inhibition,70.7%
C[C@H](N)C(=O)Nc1ccccc1/N=c1\cc(-c2ccc3c(c2)OCCO3)oc2cc(F)ccc12,CCK-8,1 µM,inhibition,-0.65%
O=C(Nc1ccc(-c2cn(Cc3ccc(Cl)cc3)nn2)cc1)Nc1ccccc1Br,CCK-8,"50 µM, 72 h",viability,107%
CCCCC(=O)Nc1ccc(-c2ccc3ncn(CC#N)c(=O)c3c2)cn1,CCK-8,72 h,IC50,> 10 µM
COc1ccc(NC(=O)Nc2cccc(-c3cn(Cc4ccc(Br)cc4)nn3)c2)cc1,CCK-8,"50 µM, 72 h",viability,271%
N#CSCc1cc(=O)oc2cc(O)ccc12,SRB,,GI50,5.8 µM
NCCC(=O)Nc1ccccc1/N=c1\cc(-c2ccc3oc(N)nc3c2)oc2ccccc12,CCK-8,1 µM,inhibition,14.5%
CCCCn1cnc2ccc(-c3ccc(NC(=O)C4CCC4)nc3)cc2c1=O,CCK-8,72 h,IC50,3.93 µM
COc1ccc(NC(=O)NCc2cn(Cc3ccc(Cl)cc3)nn2)cc1,CCK-8,"20 µM, 72 h",viability,71.9%
O=C(NCc1cn(Cc2cccc(Cl)c2)nn1)Nc1ccc(Cl)cc1,CCK-8,"50 µM, 72 h",viability,79.5%
COc1ccc(NC(=O)Nc2cccc(-c3cn(Cc4ccc(Cl)cc4)nn3)c2)cc1,CCK-8,"50 µM, 72 h",viability,270%
COc1ccc2oc(-c3ccc4nc(N)oc4c3)c/c(=N\c3ccccc3NC(=O)CCN)c2c1,CCK-8,1 µM,inhibition,39.1%
O=C(Nc1ccc(Cl)cc1)Nc1nc2cc(-c3ccc4ncn(Cc5ccccc5)c(=O)c4c3)ccc2s1,MTT,72 h,IC50,> 20 µM
COc1ccc2/c(=N/c3ccccc3NC(=O)[C@@H](N)CO)cc(-c3ccc4c(c3)OCCO4)oc2c1,CCK-8,1 µM,inhibition,1.6%
O=C(Nc1ccc(Cl)cc1)Nc1cccc(-c2cn(Cc3cccc(Cl)c3)nn2)c1,CCK-8,"20 µM, 72 h",viability,115%
C[C@H](N)C(=O)Nc1ccccc1/N=c1\cc(-c2ccc3c(c2)OCCO3)oc2c([N+](=O)[O-])cccc12,CCK-8,1 µM,inhibition,0.38%
O=C(NCc1cn(Cc2ccc(Cl)cc2)nn1)Nc1ccc(Cl)cc1,CCK-8,"20 µM, 72 h",viability,61.7%
NCC(=O)Nc1ccccc1/N=c1\cc(-c2ccc3c(c2)OCO3)oc2c([N+](=O)[O-])cccc12,CCK-8,1 µM,inhibition,-2.29%
CCCCNC(=O)Nc1ccc(-c2ccc3ncn(CCCC)c(=O)c3c2)cn1,CCK-8,72 h,IC50,1.39 µM
